Experimental data published in ChEMBL document CHEMBL5230178, “6-Bromoindirubin-3'-oxime derivatives are highly active colistin adjuvants against Klebsiella pneumoniae” (RSC Med Chem, 2023).
The source made the active and inactive calls. The calls are words filed in the database; no cut-off is given here.

Assays:
[1] = tested on: Klebsiella pneumoniae; test: Potentiation of colistin-induced antibacterial activity against colistin-resistant Klebsiella pneumoniae B9 assessed as fold change in colistin MIC at 5 uM incubated for 16 hrs by broth microdilution method; format: functional
Procedure, shortened: (§1)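 Bacteria grown 6 h in CAMHB, diluted to 5×10^5 CFU/mL. Fixed adjuvant concentration added from DMSO stock; an undosed aliquot gives the colistin MIC alone. Colistin serially two-fold diluted in the compound-dosed suspension. MIC taken at 90% growth inhibition versus untreated wells. Fold change is colistin MIC alone over MIC with adjuvant. Duplicate, repeated at least twice.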

[2] = tested on: Klebsiella pneumoniae; test: Potentiation of colistin-induced antibacterial activity against colistin-resistant Klebsiella pneumoniae B9 assessed as colistin MIC at 1 uM incubated for 16 hrs by broth microdilution method; format: functional; procedure, shortened: as §1
[3] = tested on: Klebsiella pneumoniae; test: Potentiation of colistin-induced antibacterial activity against colistin-resistant Klebsiella pneumoniae B9 assessed as colistin MIC at 3 uM incubated for 16 hrs by broth microdilution method; format: functional; procedure, shortened: as §1
[4] = tested on: Klebsiella pneumoniae; test: Potentiation of colistin-induced antibacterial activity against colistin resistant Klebsiella pneumoniae C3 assessed as colistin MIC at 5 uM incubated for 16 hrs by broth microdilution method; format: functional; procedure, shortened: as §1
[5] = tested on: Pseudomonas aeruginosa; test: Antimicrobial activity against colistin resistant Pseudomonas aeruginosa TRPA 162 assessed as inhibition of microbial growth incubated for 16 hrs by broth microdilution method; format: functional, organism-based
Procedure, shortened: (§2)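 Bacteria grown 6 h in cation-adjusted Mueller Hinton broth (CAMHB), subcultured to 5×10^5 CFU/mL. Compound added from DMSO stock and serially two-fold diluted in the culture. Incubated stationary at 37 °C for 16 h. MIC taken as the lowest concentration giving 90% growth inhibition versus untreated wells. Duplicate, repeated at least twice.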

[6] = tested on: Klebsiella pneumoniae; test: Potentiation of colistin-induced antibacterial activity against colistin resistant Klebsiella pneumoniae I2 assessed as colistin MIC at 5 uM incubated for 16 hrs by broth microdilution method; format: functional; procedure, shortened: as §1
[7] = tested on: Klebsiella pneumoniae; test: Potentiation of colistin-induced antibacterial activity against colistin-resistant Klebsiella pneumoniae B9 assessed as fold change in colistin MIC at 3 uM incubated for 16 hrs by broth microdilution method; format: functional; procedure, shortened: as §1
[8] = tested on: Klebsiella pneumoniae; test: Synergistic antibacterial activity against Klebsiella pneumoniae B9 assessed as reduction in colony forming unit measured per ml at 5 uM measured after 8 hrs in the presence of 0.5 ug/ml of colistin by time-kill assay; format: functional
Procedure, shortened: (§3)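 Overnight CAMHB culture subcultured to 5×10^5 CFU/mL in fresh CAMHB, split into 4 mL aliquots. Dosed with carrier only, adjuvant, colistin, or adjuvant plus colistin. Shaken at 37 °C. At 2, 4, 6, 8 and 24 h, 100 µL sampled, ten-fold serially diluted in CAMHB up to 7 times, plated on LB Lennox agar, incubated overnight at 37 °C, colonies counted.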

[9] = Hemolytic activity in sheep RBC assessed as hemolysis upto 400 uM incubated for 1 hrs by UV-Vis spectrophotometric analysis; format: toxicity, cell-based, Ovis aries; conditions: erythrocyte
Procedure, shortened: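 Defibrinated sheep blood cells washed three times in PBS by centrifugation (10 min, 10,000 rpm), resuspended in 10 mL PBS, compound added. PBS served as 0% lysis and 1% Triton X-100 as 100% lysis. Shaken at 200 rpm, 37 °C, 1 h, then centrifuged. Supernatant diluted 40-fold in water, absorbance read at 540 nm.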

[10] = tested on: Klebsiella pneumoniae; test: Induction of drug resistance in colistin-resistant Klebsiella pneumoniae B9 assessed as lipid A modification of LPS at 5 uM incubated for 8 hrs by MALDI-TOF analysis; format: functional, organism-based
Procedure, shortened: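 K. pneumoniae B9 grown 18 h at 37 °C in CAMHB, subcultured to 1×10^6 CFU in 120 mL CAMHB. Left untreated or dosed at 5 μM for 8 h, in duplicate. Cells pelleted, washed with endotoxin-free water, and extracted on-plate with 70% citric acid at 110 °C for 30 min. Norharmane matrix applied, then MALDI-TOF in negative ion mode.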

[11] = tested on: Klebsiella pneumoniae; test: Synergistic antibacterial activity against Klebsiella pneumoniae B9 assessed as reduction in colony forming unit measured per ml at 5 uM measured after 24 hrs in the presence of 2 ug/ml of colistin by time-kill assay; format: functional; procedure, shortened: as §3
[12] = tested on: Acinetobacter baumannii; test: Antimicrobial activity against colistin resistant Acinetobacter baumannii 3941 assessed as inhibition of microbial growth incubated for 16 hrs by broth microdilution method; format: functional, organism-based; procedure, shortened: as §2
[13] = tested on: Klebsiella pneumoniae; test: Synergistic antibacterial activity against Klebsiella pneumoniae B9 assessed as reduction in colony forming unit measured per ml at 5 uM measured after 2 hrs in the presence of 2 ug/ml of colistin by time-kill assay; format: functional; procedure, shortened: as §3
[14] = tested on: Klebsiella pneumoniae; test: Antibacterial activity against Klebsiella pneumoniae B9 assessed as inhibition of bacterial growth incubated for 16 hrs by broth microdilution method; format: functional
Procedure, shortened: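 Broth microdilution in CAMHB. Six-hour culture diluted to 5×10^5 CFU/mL, compound added from DMSO stock, two-fold serial dilution. MIC is the lowest concentration giving 90% growth inhibition versus untreated wells. Run in duplicate, repeated at least twice.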

[15] = tested on: Klebsiella pneumoniae; test: Potentiation of colistin-induced antibacterial activity against colistin-resistant Klebsiella pneumoniae B9 assessed as fold change in colistin MIC at 1 uM incubated for 16 hrs by broth microdilution method; format: functional; procedure, shortened: as §1
[16] = tested on: Klebsiella pneumoniae; test: Antibacterial activity against Klebsiella pneumoniae B9 assessed as inhibition of bacterial growth at 5 uM measured upto 24 hrs by time-kill assay; format: functional, organism-based; procedure, shortened: as §3
[17] = tested on: Escherichia coli; test: Potentiation of colistin-induced antimicrobial activity against colistin resistant Escherichia coli 25922 harbouring mcr-1 gene assessed as colistin MIC at 5 uM incubated for 16 hrs by broth microdilution method; format: functional; procedure, shortened: as §1
[18] = tested on: Klebsiella pneumoniae; test: Synergistic antibacterial activity against Klebsiella pneumoniae B9 assessed as reduction in colony forming unit at 5 uM measured at 6 to 24 hrs in the presence of 4 ug/ml of colistin by time-kill assay; format: functional, organism-based; conditions: time 6-24 hrs; procedure, shortened: as §3
[19] = tested on: Klebsiella pneumoniae; test: Potentiation of colistin-induced antibacterial activity against colistin resistant Klebsiella pneumoniae B9 assessed as colistin MIC at 5 uM incubated for 16 hrs by broth microdilution method; format: functional; procedure, shortened: as §1
[20] = tested on: Escherichia coli; test: Antimicrobial activity against colistin resistant Escherichia coli 25922 harbouring mcr-1 gene assessed as inhibition of microbial growth incubated for 16 hrs by broth microdilution method; format: functional, organism-based; procedure, shortened: as §2
[21] = tested on: Klebsiella pneumoniae; test: Potentiation of colistin-induced antibacterial activity against colistin resistant Klebsiella pneumoniae F9 assessed as colistin MIC at 5 uM incubated for 16 hrs by broth microdilution method; format: functional; procedure, shortened: as §1
[22] = tested on: Klebsiella pneumoniae; test: Potentiation of colistin-induced antibacterial activity against colistin resistant Klebsiella pneumoniae F2210291 harbouring mcr-1 gene assessed as colistin MIC at 5 uM incubated for 16 hrs by broth microdilution method; format: functional; procedure, shortened: as §1
[23] = tested on: Acinetobacter baumannii; test: Potentiation of colistin-induced antimicrobial activity against colistin resistant Acinetobacter baumannii 3941 assessed as assessed as colistin MIC at 5 uM incubated for 16 hrs by broth microdilution method; format: functional; procedure, shortened: as §1
[24] = tested on: Pseudomonas aeruginosa; test: Potentiation of colistin-induced antimicrobial activity against colistin-resistant Pseudomonas aeruginosa TRPA 162 assessed as colistin MIC at 5 uM incubated for 16 hrs by broth microdilution method; format: functional; procedure, shortened: as §1

In the case of `O=C1Nc2cc(Br)ccc2/C1=C1/Nc2cc(Cl)ccc2/C1=N\O`, the “fold change (FC)” value [1] is reported as 1024, the MIC [2] is reported as 16 µg/mL and the MIC [3] is reported as 1 µg/mL. The MIC [4] was 1 µg/mL, the Activity [5] was “inactive” and the MIC [6] was 2 µg/mL. The “fold change (FC)” value [7] was 256, the “log(activity)” value [8] was 1 and the Activity [9] was “Non-Toxic”. For the same molecule, the Activity [10] was “inactive”, the “log(activity)” value [11] was 1 and the Activity [12] was “inactive”. The “log(activity)” value [13] was 2, the MIC [14] was over 200 µM and the “fold change (FC)” value [15] was 32. The Activity [16] was “inactive”, the MIC [17] was 2 µg/mL and the Activity [18] was “Active”. For the same molecule, the MIC [19] was 0.5 µg/mL, the Activity [20] was “inactive” and the MIC [21] was 2 µg/mL. It also gave an MIC [22] of 1 µg/mL, an MIC [23] of over 16 µg/mL and an MIC [24] of over 16 µg/mL.
